PMC9668306 (Science Advances, 2022)
Entries after “also recorded” stand apart in the source; their conditions may differ.

How the values were obtained:
[1] = cited from earlier work
[2] = DRP-104 stability in EL4 tumor homogenate with protease/esterase inhibitors; type: in vitro ADME, mouse; conditions: no inhibitor, time 1 h
[3] = Body weight in MC38 anti-PD-1 combination study; type: in vivo, C57BL/6/CES1-/- mice; conditions: MC38 tumor-bearing mice, throughout the experiment
[4] = Intestinal S9 fraction stability and DON release; type: in vitro ADME; conditions: human
Summary of the method: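 Test compound at 10 μM was incubated with intestinal S9 fraction (final protein 1 mg/ml) at 37°C on an orbital shaker for 1 h, in triplicate. Reactions were quenched with three volumes of acetonitrile containing internal standard.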

EL4 tumors [5] = assay: Antitumor efficacy, intravenous cohort, EL4 tumors; type: in vivo, C57BL/6/CES1-/- mice; conditions: 1 mg/kg DON eq. intravenously, 5 days per week for 2 weeks
Summary of the method: (§1)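 EL4 cells (0.3 × 10^6) were given s.c. in the right flank. At a mean tumour volume of about 400 mm3, mice were randomised (n = 8) to vehicle, parent drug 1 mg/kg or test compound 1 mg/kg DON equivalent, i.v., 5 days/week for 2 weeks. Tumour volume (calipers, […]), body weight and mortality were tracked; euthanasia followed IACUC tumour-volume or weight-loss guidelines.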

[6] = Plasma stability, WT mouse plasma; type: in vitro ADME, WT C57BL/6 mouse; conditions: C57BL/6, mouse
[7] = Tolerability, subcutaneous dosing cohort; type: in vivo, C57BL/6/CES1-/- mice; conditions: 0.1, 0.3 and 1 mg/kg DON eq. subcutaneously
Summary of the method: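 EL4 tumour-bearing CES1−/− mice (0.3 × 10^6 cells s.c., right flank) received test compound at 0.1, 0.3 or 1 mg/kg DON equivalent s.c., 5 days/week. Tumour volume and body weight were recorded during dosing, with GI histology assessed alongside.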

[8] = Metabolite identification; type: in vitro ADME, mouse; conditions: 60-min incubation
EL4 tumors [9] = assay: Antitumor efficacy, subcutaneous dosing cohort, EL4 tumors; type: in vivo, C57BL/6/CES1-/- mice; conditions: 0.1, 0.3 and 1 mg/kg DON eq. subcutaneously, 5 days per week
Summary of the method: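 EL4 mouse lymphoma cells (0.3 × 10^6) were injected s.c. into the right flank of male and female C57BL/6/CES1−/− mice aged 6–8 weeks (25–30 g). Test compound was given s.c. at 0.1, 0.3 or 1 mg/kg DON equivalent, 5 days/week. Tumor length and width were measured by caliper, with volume = […]. Body weight and GI histology were tracked in parallel.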

MC38 tumors [10] = assay: Anti-PD-1 combination study, MC38 tumors; type: in vivo, C57BL/6/CES1-/- mice; conditions: MC38 tumor-bearing mice, same regimens
Summary of the method: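 Mice (4 male, 3 female per group, n = 7) got 5 × 10^5 MC38 cells s.c. in the right flank and were randomised at about 400 mm3 (about day 10). Arms: vehicle; anti-PD-1 100 μg i.p. on days 10, 12, 14 and 16; test compound 0.8 mg/kg s.c., 5 days/week for 4 weeks; combination. Endpoint: tumour >4000 mm3, ulceration, necrosis or functional deficit.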

[11] = Tolerability, intravenous cohort; type: in vivo, C57BL/6/CES1-/- mice
Summary of the method: as §1

[12] = PK of DRP-104, DON and M1 in EL4 tumor-bearing mice; type: in vivo, C57BL/6/CES1-/- mice; conditions: for intact DRP-104 concentration: BLQ = below the limit of quantitation
[13] = biological target: T1, glutaminase enzyme (GLS-1) (Homo sapiens, UniProt O94925); assay: GLS-1 inhibition, [3H]-glutamine radiolabel enzymatic assay; type: biochemical
T1 sequence (O94925 55-669): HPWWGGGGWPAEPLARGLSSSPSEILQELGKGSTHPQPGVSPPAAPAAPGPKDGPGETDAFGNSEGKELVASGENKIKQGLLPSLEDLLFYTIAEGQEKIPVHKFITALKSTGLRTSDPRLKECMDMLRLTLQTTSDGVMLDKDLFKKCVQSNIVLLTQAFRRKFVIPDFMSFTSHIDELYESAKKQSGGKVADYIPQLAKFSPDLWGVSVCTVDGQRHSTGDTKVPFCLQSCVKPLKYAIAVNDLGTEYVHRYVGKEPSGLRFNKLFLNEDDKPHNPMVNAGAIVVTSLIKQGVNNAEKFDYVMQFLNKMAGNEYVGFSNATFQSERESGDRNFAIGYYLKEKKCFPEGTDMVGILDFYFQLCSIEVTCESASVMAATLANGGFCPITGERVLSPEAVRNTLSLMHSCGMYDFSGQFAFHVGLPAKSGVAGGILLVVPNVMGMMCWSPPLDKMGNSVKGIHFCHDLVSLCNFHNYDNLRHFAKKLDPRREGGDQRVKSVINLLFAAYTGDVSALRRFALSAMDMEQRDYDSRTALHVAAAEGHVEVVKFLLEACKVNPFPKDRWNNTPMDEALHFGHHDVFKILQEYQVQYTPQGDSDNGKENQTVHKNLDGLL

recombinant CES1 enzyme = biological target: T2, recombinant CES1 enzyme (Homo sapiens, UniProt P23141); assay: Recombinant CES1 enzyme stability; type: in vitro ADME; conditions: 20 μM, enzyme 10 μg/ml, up to 3 hours
T2 sequence (P23141 18-567): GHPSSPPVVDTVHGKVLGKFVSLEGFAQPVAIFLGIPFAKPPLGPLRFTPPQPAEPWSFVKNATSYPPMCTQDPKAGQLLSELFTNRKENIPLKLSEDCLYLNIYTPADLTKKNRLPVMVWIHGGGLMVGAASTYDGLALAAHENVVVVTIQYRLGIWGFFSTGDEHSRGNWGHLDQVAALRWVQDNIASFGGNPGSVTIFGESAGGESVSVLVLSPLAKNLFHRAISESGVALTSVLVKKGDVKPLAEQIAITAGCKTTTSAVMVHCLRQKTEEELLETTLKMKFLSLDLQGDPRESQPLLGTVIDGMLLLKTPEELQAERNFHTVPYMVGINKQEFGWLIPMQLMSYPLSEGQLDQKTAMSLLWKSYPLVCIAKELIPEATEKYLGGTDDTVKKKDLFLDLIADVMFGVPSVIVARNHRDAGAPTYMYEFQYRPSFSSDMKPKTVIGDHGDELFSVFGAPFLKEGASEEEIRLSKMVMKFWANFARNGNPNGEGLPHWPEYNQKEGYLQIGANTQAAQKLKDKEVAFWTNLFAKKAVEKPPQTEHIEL

[14] = GI tissue homogenate stability and DON release; type: in vitro ADME, C57BL/6/CES1-/- mouse; conditions: C57BL/6/CES1-/-, mouse, GI tissue (jejunum) homogenate, pH 7.4
MC38 tumors [15] = assay: CD8 depletion study, MC38 tumors; type: in vivo, C57BL/6/CES1-/- mice; conditions: MC38, CD8+ T cell-depleting antibodies versus isotype
Summary of the method: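 MC38-bearing CES1−/− mice received anti-mouse CD8β (clone 53-5.8) or rat IgG1 isotype (clone HRPN), 5 mg/kg, the day before implantation, the day after and weekly thereafter; depletion was checked by flow cytometry. Test compound was given at 0.3 mg/kg DON equivalent s.c., 5 days/week, and individual tumour growth was followed.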

[16] = Plasma stability, human plasma; type: in vitro ADME; conditions: % remaining at 60 minutes, 37°C
EL4 tumors [17] = assay: 13C5-glutamine flux analysis in EL4 tumors; type: in vivo, CES1-/- mice; conditions: 0.3 mg/kg DON eq. s.c., vehicle 19.99%
FGAR = assay: Tumor target engagement: tumor FGAR; type: in vivo, C57BL/6/CES1-/- mice; conditions: EL4 tumor, 1 hour after s.c. dose (DRP-104 2.6 mg/kg, DON 0.3 mg/kg)
P493B lymphoma cells = assay: P493B lymphoma cell viability assay; type: cell-based; conditions: 72 h
[18] = GI histopathology and scoring; type: in vivo, C57BL/6/CES1-/- mice; conditions: for GI histology (in words): 1 mg/kg DON eq. IV, end of treatment
GLS-1 = biological target: T3, GLS-1 (Mus musculus, UniProt D3Z7P3); assay: Tumor target engagement: tumor GLS-1 activity; type: in vivo, C57BL/6/CES1-/- mice; conditions: EL4 tumor, 1 hour after s.c. dose
T3 sequence (D3Z7P3 55-674): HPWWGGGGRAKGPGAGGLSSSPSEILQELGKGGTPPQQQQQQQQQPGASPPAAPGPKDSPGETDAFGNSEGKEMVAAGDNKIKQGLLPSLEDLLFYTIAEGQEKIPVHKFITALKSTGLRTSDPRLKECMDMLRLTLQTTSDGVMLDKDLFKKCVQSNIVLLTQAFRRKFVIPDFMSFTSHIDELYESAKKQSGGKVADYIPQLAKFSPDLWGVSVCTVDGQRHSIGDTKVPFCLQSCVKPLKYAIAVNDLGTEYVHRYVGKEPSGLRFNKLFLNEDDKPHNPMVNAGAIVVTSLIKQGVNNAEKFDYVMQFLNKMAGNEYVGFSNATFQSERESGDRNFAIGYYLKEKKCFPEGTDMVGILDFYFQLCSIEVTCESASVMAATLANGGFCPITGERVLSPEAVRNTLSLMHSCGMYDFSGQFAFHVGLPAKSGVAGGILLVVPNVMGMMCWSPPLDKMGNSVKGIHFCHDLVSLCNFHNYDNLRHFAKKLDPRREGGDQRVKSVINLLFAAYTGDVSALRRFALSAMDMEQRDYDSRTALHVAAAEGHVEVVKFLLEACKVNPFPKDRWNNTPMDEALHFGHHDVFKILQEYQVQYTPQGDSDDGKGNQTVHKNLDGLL
Summary of the method: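 Test compound was dosed s.c. to EL4 tumor-bearing CES1−/− mice, and tumors were harvested 1 h post-dose. Tumor GLS-1 activity was quantified with a radiolabel-based enzymatic assay.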

[19] = 31 of 47 patients who received 2 weeks or more of DON therapy; cited from earlier work
Complete blood count = type: in vivo, C57BL/6/CES1-/- mice; conditions: Avg of 3 animals, 1 mg/kg (eq.) iv, normal range 1.06-56.08
Summary of the method: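 In the EL4 i.v. cohort (vehicle, parent drug or test compound at 1 mg/kg DON equivalent, 5 days/week for 2 weeks), mice remaining at the end of treatment were sacrificed and blood was collected for a complete blood count.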

## CCCCCOC(=O)Nc1nc(=O)n([C@@H]2O[C@H](C)[C@@H](O)[C@H]2O)cc1F [capecitabine]
[1]
  average 5-fluorouracil concentration in tumor versus adjacent healthy tissue: 3.2 fold

## COc1ccc(/C=C\c2cc(OC)c(OC)c(OC)c2)cc1OP(=O)(O)O [CA4P, combretastatin A4 phosphate]
[1]
  tumor versus plasma delivery (in words): two- to threefold

## CC(=O)N[C@@H](Cc1c[nH]c2ccccc12)C(=O)N[C@@H](CCC(=O)C=[N+]=[N-])C(=O)OC(C)C [DRP-104, isopropyl(S)-2-((S)-2-acetamido-3-(1H-indol-3-yl)-propanamido)-6-diazo-5-oxo-hexanoate]
[2]
  % DRP-104 remaining: 0%
[3]
  effect on body weight (in words): no substantial effect on body weight
[4]
  remaining at 1 h, 10 μM: 0%
EL4 tumors [5]
  tumor response (in words): complete regression of the tumor
[6]
  remaining at 1 h, 20 μM: 0%
[7]
  overt toxicity (in words): No overt signs of toxicity
[8]; GI tissue homogenate
  metabolites found (MET-ID): only the M1 metabolite
[8]; tumor homogenate
  metabolites found (MET-ID): both DON and M1 metabolite
EL4 tumors [9]
  tumor growth (in words): dose-dependent inhibition of tumor growth; also recorded: complete tumor regression at the higher two doses
MC38 tumors [10]
  survival (in words): enhanced survival compared to vehicle
[11]; 1 mg/kg DON eq. intravenously
  deaths (in words): no deaths were observed
[11]; 1 mg/kg DON eq. intravenously, 5 days per week for 2 weeks
  body weight (in words): maintained their body weight
[12]; GI tissue
  intact DRP-104 concentration: no DRP-104 was observed
[12]; plasma, after DRP-104 2.6 mg/kg s.c., 2.6 mg/kg
  AUC0-t: 0.65 nmol hour/ml or nmol hour/g
[12]; tumor
  intact DRP-104 concentration: no DRP-104 was observed
[13]; intact compound
  inhibition of GLS-1 (in words): inactive
Recombinant CES1 enzyme
  metabolism by recombinant CES1 (in words): CES1 was capable of metabolizing DRP-104 to M1 metabolite
[14]
  remaining at 1 h, 20 μM: 0%
MC38 tumors [15]
  dependence of efficacy on CD8+ T cells (in words): completely dependent
[16]
  remaining at 1 h, 20 μM: > 90%
EL4 tumors [17]
  M+5 isotopologue share of the total glutamate pool: 14.66%
FGAR
  tumor FGAR increase versus vehicle: > 80 fold
P493B lymphoma cells
  EC50: 10 ± 1.9 µM
[18]
  GI histology (in words): improvement in all these parameters
[18]; 1 mg/kg DON eq. subcutaneously
  GI morphology (in words): mild lymphocytic infiltration
[18]; 0.1 and 0.3 mg/kg DON eq. subcutaneously
  GI morphology (in words): normal
GLS-1
  tumor GLS-1 activity versus vehicle (in words): significant inhibition of tumor GLS-1 activity

## [N-]=[N+]=CC(=O)CC[C@H](N)C(=O)O [DON, 6-Diazo-5-oxo-L-norleucine, reference compound]
EL4 tumors [5]
  tumor response (in words): complete regression of the tumor
[19]
  patients with stable disease or regression: 66%
[11]; 1 mg/kg intravenously, 5 days per week for 2 weeks
  body weight reduction: 20 to 30%
[11]; 1 mg/kg intravenously, 5 days/week for 2 weeks
  mice that required euthanasia based on IACUC weight loss guidelines: 63%
[13]
  IC50: 10 ± 0.3 µM
FGAR
  tumor FGAR increase versus vehicle: > 80 fold
P493B lymphoma cells
  EC50: 4 ± 0.6 µM
[18]
  GI histology (in words): severe GI toxicity
Complete blood count
  WBC: 0.93 ± 0.18 K/uL
GLS-1
  tumor GLS-1 activity versus vehicle (in words): significant inhibition of tumor GLS-1 activity
